Where a SMILES comes first, the peptide text is derived from it. Bridges are numbered along the chain shown (N, C = ends). The star is where a group is joined. βGlc = OC[C@H]1O[C@@H](*)[C@H](O)[C@@H](O)[C@@H]1O
Legend:
[1] = molecular target: toll-like receptor 4 (TLR4) (Homo sapiens, UniProt O00206); type: binding; settings: ELISA, result in words
In short: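 Antagonism of LPS–TLR4 binding measured by ELISA, read as optical density at 450 nm. Each sample was run as four parallel experiments, with OD reported as mean ± standard deviation. IC50 values were derived from dose–response curves.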

[2] = tested on: carboxypeptidase Y; experiment: carboxypeptidase Y-treatment experiments; type: in vitro ADME; settings: 28 °C for 12 h, pH 6.0
[3] = thermal stability assay; type: physicochemical; settings: heating experiments, 95 °C for 3 h

Chain of toll-like receptor 4 (TLR4) (O00206 24-839): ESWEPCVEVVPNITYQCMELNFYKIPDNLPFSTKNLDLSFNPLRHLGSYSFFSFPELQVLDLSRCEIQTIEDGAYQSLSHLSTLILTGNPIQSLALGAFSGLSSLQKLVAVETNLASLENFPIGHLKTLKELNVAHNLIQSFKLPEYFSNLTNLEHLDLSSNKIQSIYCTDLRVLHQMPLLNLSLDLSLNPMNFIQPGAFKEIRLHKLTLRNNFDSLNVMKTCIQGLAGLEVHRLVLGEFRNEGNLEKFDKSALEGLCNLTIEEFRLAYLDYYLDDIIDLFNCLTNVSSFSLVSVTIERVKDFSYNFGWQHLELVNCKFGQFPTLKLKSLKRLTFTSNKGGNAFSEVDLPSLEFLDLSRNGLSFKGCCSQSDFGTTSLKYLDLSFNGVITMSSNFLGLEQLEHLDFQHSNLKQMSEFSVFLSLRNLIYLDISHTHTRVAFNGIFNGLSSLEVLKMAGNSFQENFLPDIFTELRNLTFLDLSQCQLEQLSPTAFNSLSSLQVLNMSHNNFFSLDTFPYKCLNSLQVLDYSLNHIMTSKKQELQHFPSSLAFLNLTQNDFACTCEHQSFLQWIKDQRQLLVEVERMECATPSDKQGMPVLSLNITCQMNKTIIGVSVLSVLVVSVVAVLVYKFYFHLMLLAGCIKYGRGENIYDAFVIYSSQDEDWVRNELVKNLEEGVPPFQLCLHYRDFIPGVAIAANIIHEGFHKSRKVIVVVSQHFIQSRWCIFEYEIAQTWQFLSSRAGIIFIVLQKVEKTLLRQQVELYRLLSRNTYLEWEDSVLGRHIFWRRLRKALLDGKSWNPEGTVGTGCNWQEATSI
Chain of toll-like receptor 4 (TLR4) (Q9Y6Y9 17-160 partner limits assumed): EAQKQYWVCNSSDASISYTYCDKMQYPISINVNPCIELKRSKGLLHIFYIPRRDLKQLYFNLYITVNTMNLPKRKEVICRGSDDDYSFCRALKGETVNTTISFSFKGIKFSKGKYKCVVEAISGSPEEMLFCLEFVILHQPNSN

Row | Molecule | antagonistic (inhibitory) activity against the binding of LPS to TLR4 [1] | proteolytic stability [2] | thermal stability [3]
1 | stlassin I4C [compound 21] | comparable inhibitory activities to stlassin (1) |  | 
2 | CC[C@H](C)[C@@H]1NC(=O)[C@H](C(C)C)NC(=O)[C@H](C(C)C)NC(=O)[C@H](CC(C)C)NC(=O)C[C@@H](C(=O)N[C@@H](Cc2c[nH]c3ccccc23)C(=O)N[C@@H](CC(N)=O)C(=O)N[C@@H](C)C(=O)N2CCC[C@H]2C(=O)NCC(=O)N[C@@H](Cc2c[nH]c3ccccc23)C(=O)N[C@@H](Cc2ccc(O[C@@H]3O[C@H](CO)[C@@H](O)[C@H](O)[C@H]3O)cc2)C(=O)O)NC(=O)[C@H](C)NC(=O)[C@H](CCC(N)=O)NC(=O)[C@H](C(C)C)NC1=O [compound 20, stlassin F15Y-I] (LVVIVQADWNAPGWY(βGlc)-OH; lactam N-8) | comparable inhibitory activities to stlassin (1) |  | 
3 | stlassin V2C/A11C [compound 18] |  | similarly high stability to that of 1 | similarly high stability to that of 1
